Experimental data published in ChEMBL document CHEMBL1795258, “A diazen-1-ium-1,2-diolated nitric oxide donor ester prodrug of 3-(4-hydroxymethylphenyl)-4-(4-methanesulfonylphenyl)-5H-furan-2-one: synthesis, biological evaluation and nitric oxide release studies” (Bioorg Med Chem Lett, 2011).

Key:
Mesenteric artery [1] = test: Inhibition of acetylcholine-induced relaxation in Long Evans rat phenylephrine pre-constricted mesenteric arteries assessed as maximum response (reference value: 0.38 +/- 0.01 g/mm); format: functional
Mesenteric artery [2] = test: Inhibition of phenylephrine-induced vasoconstriction in Long Evans rat mesenteric arteries treated 45 mins before phenylephrine challenge; format: functional
Summary of the method: (§1)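 Second-order mesenteric arteries (<250 in diameter, ~2 mm long) dissected in cold (0–4 °C) HEPES-buffered phosphate saline, pH 7.4. Mounted on isometric wire myograph and pretreated 45 min with test compound (1 μM) or DMSO. Constriction to phenylephrine 10^-7–5 × 10^-5 M then recorded.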

Mesenteric artery [3] = test: Inhibition of phenylephrine-induced vasoconstriction in Long Evans rat mesenteric arteries assessed as maximum response treated 45 mins before phenylephrine challenge (reference value: 2.13 +/- 0.23 g/mm); format: functional; summary of the method: as §1
[4] = molecular target: T1, Prostaglandin G/H synthase 1 (Ovis aries, UniProt P05979); test: Inhibition of ovine COX1 by enzyme immuno assay
T1 sequence (P05979 whole entry): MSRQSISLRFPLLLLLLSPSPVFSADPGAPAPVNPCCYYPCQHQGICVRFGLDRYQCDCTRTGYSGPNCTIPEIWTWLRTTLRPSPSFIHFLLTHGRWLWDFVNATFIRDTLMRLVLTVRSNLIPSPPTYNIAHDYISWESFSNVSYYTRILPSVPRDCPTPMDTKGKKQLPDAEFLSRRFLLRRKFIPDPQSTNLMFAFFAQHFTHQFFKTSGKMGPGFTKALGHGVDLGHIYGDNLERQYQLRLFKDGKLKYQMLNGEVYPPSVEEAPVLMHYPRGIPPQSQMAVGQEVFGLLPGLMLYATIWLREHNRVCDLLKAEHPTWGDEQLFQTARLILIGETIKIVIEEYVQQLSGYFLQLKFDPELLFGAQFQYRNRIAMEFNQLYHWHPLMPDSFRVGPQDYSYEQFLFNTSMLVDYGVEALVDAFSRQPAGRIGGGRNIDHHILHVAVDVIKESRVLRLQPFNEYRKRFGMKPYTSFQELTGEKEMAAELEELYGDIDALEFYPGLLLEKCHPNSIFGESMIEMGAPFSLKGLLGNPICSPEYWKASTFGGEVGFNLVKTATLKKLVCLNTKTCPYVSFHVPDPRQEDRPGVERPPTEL

Mesenteric artery [5] = test: tissue or blood; conditions: Rattus norvegicus, Long Evans
Rattus norvegicus = test: Antiinflammatory activity in po dosed rat assessed as inhibition of carrageenan-induced foot paw edema after 3 hrs; format: functional
Summary of the method: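 Carrageenan-induced rat paw edema; test compound given orally, edema inhibition read at 3 h; potency reported as ED50 in μmol/kg.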

[6] = Prodrug activation in 1.0 x 10^-2 mM of phosphate buffered saline at pH 7.4 assessed as nitric oxide release after 1.5 hrs by Griess reaction in presence of rat serum; conditions: pH 7.4, 1.5 h
Summary of the method: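 Compound at 1.0 × 10^-2 mM in pH 7.4 phosphate buffer with a little DMSO plus 90 μL rat serum in 2.4 mL, 37 °C for 1.5 h. Nitrite quantified by Griess reaction as % of theoretical 2 mol NO per mol. Mean of n = 3, variation ≤0.5%.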

[7] = Prodrug activation in 1.0 x 10^-2 mM of phosphate buffered saline at pH 7.4 assessed as nitric oxide release after 1.5 hrs by Griess reaction; format: physicochemical; conditions: buffer, pH 7.4, 1.5 h
Summary of the method: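 Compound at 1.0 × 10^-2 mM in pH 7.4 phosphate buffer with a little DMSO, 37 °C for 1.5 h. NO measured as nitrite by Griess reaction, expressed as % of theoretical 2 mol NO per mol. Mean of n = 3, variation ≤0.5%.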

SMILES	Activity (Mesenteric artery [1]) [g/mm]	IC20 (Mesenteric artery [2]) [nM]	IC50 (Mesenteric artery [2]) [nM]	Activity (Mesenteric artery [3]) [g/mm]	IC50 [4] [nM]	IC50 (Mesenteric artery [5]) [nM]	ED50 (Rattus norvegicus) [µmol/kg]	Activity [6] [%]	Activity [7] [%]
CS(=O)(=O)c1ccc(C2=C(c3ccc(CO)cc3)C(=O)OC2)cc1	0.3	1010	1680	1.51	33100	95	113		
CC(=O)OCO/N=[N+](/[O-])N1CCC[C@@H]1C(=O)OCc1ccc(C2=C(c3ccc(S(C)(=O)=O)cc3)COC2=O)cc1		1370	1750	1.17	> 100000		72.2	38.4	4.2
[Na+].[O-]/N=[N+](/[O-])N1CCC[C@@H]1CO								85	84.5
CS(=O)(=O)c1ccc(C2=C(c3ccccc3)C(=O)OC2)cc1 [ROFECOXIB]	0.23	950	1660	1.32		88	4.8		
